Bioassay records from PubChem.
The entries come from a sample that favours hits as a whole.
Diaphorase act = activates diaphorase or chemically reduces, flagging diaphorase assay artifacts. Diaphorase/resazurin coupled assay, resorufin fluorescence, 16 min; hits give high values; 1 = vehicle wells, 0 = NADH-free wells. activation factor at 20 µM. 190,000 compounds, 0.005% hits. AID 1229;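 active means diaphorase activity raised at least twofold by the compound at 20 µM; inactive means activation factor below 2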
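Assay system: Purified diaphorase enzyme from Clostridium kluyveri | Amount: Enzyme 0.07 U/mL final | Dosing: Compound 20 µM once, DMSO 1% | Timing: 16 min reaction at room temperature | Detection: Fluorescence, excitation 544 nm and emission 590 nm | Evaluation: Higher resorufin formation from activation or reduction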
PfGluPho inh = PfG6PD (Plasmodium falciparum) enzyme inhibition; 350,000 compounds, 0.78% hits; AID 504690; PfGluPho enzyme, NADPH resazurin-diaphorase fluorescence; inhibition, % at 20 µM;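 active means inhibition reaching at least a set limit at 20 µM in the primary screen, cut at about 59% in these data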;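 further: 0% = DMSO wells with substrate and 100% = DMSO wells lacking glucose-6-phosphate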
DTT redox prof = compounds producing H2O2 with reducing agent – biochemical, NIH compound library profiling, artefact control for MLSCN library redox annotation, primary screen. activation, % at 10 µM. DTT-dependent redox cycling H2O2, phenol red/HRP absorbance; 100% = 100 µM peroxide control, 0% = buffer. 200,000 compounds, 0.03% hits. AID 878;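 active means activation of at least 50% relative to the plate's high and low controls in the primary single-dose screen; inactive means activation below 50%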;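 further: compound incubated with DTT at 0.8 mM final as the reducing agent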
G6PDH counter = counter-screen for G6PDH assay hits: L. mesenteroides G6PDH inhibition. Purified L. mesenteroides G6PDH, diaphorase/resazurin coupled fluorescence, 45 min. inhibition, % at 5 µM. 200,000 compounds, 0.12% hits. AID 1020
Diaphorase inh = inhibits diaphorase or chemically oxidizes, flagging diaphorase assay artifacts. diaphorase resazurin-to-resorufin fluorescence, NADH, 16 min; bacterial (C. kluyveri) enzyme, not human. 190,000 compounds, 0.69% hits. inhibition, % at 20 µM. AID 1217;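 active means primary screen inhibition at 20 µM above a set limit, cut at about 50% in these data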;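 further: plate controls were DMSO with full reaction for no effect and wells lacking NADH for full effect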
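Assay system: diaphorase enzyme from Clostridium kluyveri; Input: enzyme working solution with 0.14 U/mL diaphorase; Timing: 16 min at room temperature; Technique: resorufin fluorescence, excitation 544 nm, emission 590 nm; Benchmarks: positive control minus NADH, DMSO neutral control.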
Lmaj promast = reduces viability of Leishmania major promastigotes | resazurin fluorescence viability | inhibition, % at 10 µM | 200,000 compounds, 9% hits;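 further: promastigotes grown with compound for 44 hours at 28 °C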
Starred values were filed as active, the others as inactive; . = no result given. Unless noted, no stated cut-off is given here; in the data, active means inhibition above about 50%; inactive means the rest.

SMILES	Diaphorase act	PfGluPho inh	DTT redox prof	G6PDH counter	Diaphorase inh	Lmaj promast
Cc1ccc2c(c1)S/C(=C/c1ccc[n+](CCO)c1)N2C	0.9	11	0	7	6	82*
O=C(OC[C@@H]1CCCN2CCCC[C@H]12)c1cc2ccccc2oc1=O	1	-7	0	-5	2	-3
CCOC(=O)c1c(C)[nH]c(C)c1C(=O)COC(=O)c1cccc(S(=O)(=O)NC)c1	0.9	4	2	5	9	80*
Cc1ccc(/C=C/C(=O)N2CCN(c3ccc(F)cc3)CC2)o1	0.8	15	-1	-1	19	44
Cc1cccc(OCCCN2CCCCCC2)c1	1	-7	1	10	3	98*
O=[N+]([O-])c1ccc(/C=N/n2cnc3ccccc32)s1	0.9	29	0	-4	13	100*
Cc1ccc(-c2cc(N)n(Cc3ccc(Cl)cc3)n2)cc1	0.8	31	-8	-1	18	87*
Cn1c(SCC(=O)c2c(N)n(C)c(=O)n(C)c2=O)nnc1-c1ccccc1	1	4	0	10	-4	66*
COc1ccc(C[C@H]2CN3C(=NC[C@@H]3C(C)C)N2CCNC(=O)c2ccc(C)c(Br)c2)cc1	1.1	2	0	4	-13	99*
CCCCCCn1c(SCC(C)C)nc2c1c(=O)[nH]c(=O)n2C	0.9	-6	-2	11	7	16
C#CCOC(=O)C[N+](C)(C)CC#Cc1ccccc1	0.9	-10	-1	3	8	1
COc1ccc(CN2CNc3nc4ccccc4n3C2)cc1	0.9	-3	0	4	10	62*
Cc1nn(-c2ccccc2)c(C)c1Cc1ccc(O)cc1	.	1	.	.	.	.
CCCCN(CCCC)S(=O)(=O)c1ccc(NC(=O)c2cccs2)cc1	0.8	8	0	6	20	94*
Cc1sc2c(c1C)c(=O)n(-c1cccc(C(F)(F)F)c1)c(=O)n2CC(=O)NCc1ccco1	1	4	0	4	0	-6
COc1ccc(CCNC(=O)CCS(=O)(=O)c2ccc3c(c2)NC(=O)CO3)cc1OC	.	-3	.	.	.	.
CC(C)c1csc(CN2CCN(CCc3ccccc3)C(CCO)C2)n1 (centres undefined)	1	0	-1	-2	-3	89*
O=C(Nc1ccc(Cl)c([N+](=O)[O-])c1)c1cnccn1	0.7	-10	0	0	25	83*
Cc1cc(N2CCCC2)nc2ccc(NC(=S)NC(C)C)cc12	0.7	-15	0	3	27	99*
N#Cc1nc(Cc2cccc3ccccc23)oc1NCCN1CCCCC1	0.9	0	0	4	8	65*
CCCCn1cnc2c(c(-c3ccccc3)c(-c3ccccc3)n2Cc2ccco2)c1=N	.	1	.	.	.	.
Cc1cc(N2CCOCC2)nc(-c2ccc([N+](=O)[O-])cc2)n1	1.1	5	1	4	-7	-1
COc1ccc(NC(=S)N2CCN(Cc3ccc(C)cc3)CC2)cc1	1	-5	0	-3	4	62*
Cc1ccc(N2CCN(C3=NC(=O)/C(=C\c4cn[nH]c4-c4ccccc4)S3)CC2)cc1	0.9	-5	0	-28	7	18
c1cncc(-c2nc(NCC3COc4ccccc4O3)c3ccccc3n2)c1 (centres undefined)	0.8	4	0	-1	20	77*
Cc1ccc(SCC(=O)NCCc2ccc(F)cc2)cc1	.	0	.	.	.	.
Clc1ccc(CN2CCc3c([nH]c4ccccc34)C2)cc1Cl	.	19	.	.	.	.
CCn1c(/C=C/Nc2ccccc2)[n+](CC)c2ccc(Cl)cc21	0.9	-6	0	4	8	91*
O=C(CN1C(=O)NC(Cc2c[nH]c3ccccc23)C1=O)Nc1cccc(S(=O)(=O)N2CCCC2)c1 (centres undefined)	1	44	0	19	0	5
